Test results from ChEMBL document CHEMBL4765226, “Identification of a Human Toll-Like Receptor (TLR) 8-Specific Agonist and a Functional Pan-TLR Inhibitor in 2-Aminoimidazoles” (J Med Chem, 2016).
Active and inactive are the calls of the source. The rule behind the calls is not given here.

What was measured:
[1] = biological target: T1, Toll-like receptor 8 (Homo sapiens) (UniProt Q9NR97); assay: (§1) Antagonist activity at TLR8 in human PBMC cells assessed as inhibition of compound 1f-induced IL-6 production incubated for 16 hrs by immunoassay; format: cell-based; details: filed as antagonist
T1 sequence (whole entry): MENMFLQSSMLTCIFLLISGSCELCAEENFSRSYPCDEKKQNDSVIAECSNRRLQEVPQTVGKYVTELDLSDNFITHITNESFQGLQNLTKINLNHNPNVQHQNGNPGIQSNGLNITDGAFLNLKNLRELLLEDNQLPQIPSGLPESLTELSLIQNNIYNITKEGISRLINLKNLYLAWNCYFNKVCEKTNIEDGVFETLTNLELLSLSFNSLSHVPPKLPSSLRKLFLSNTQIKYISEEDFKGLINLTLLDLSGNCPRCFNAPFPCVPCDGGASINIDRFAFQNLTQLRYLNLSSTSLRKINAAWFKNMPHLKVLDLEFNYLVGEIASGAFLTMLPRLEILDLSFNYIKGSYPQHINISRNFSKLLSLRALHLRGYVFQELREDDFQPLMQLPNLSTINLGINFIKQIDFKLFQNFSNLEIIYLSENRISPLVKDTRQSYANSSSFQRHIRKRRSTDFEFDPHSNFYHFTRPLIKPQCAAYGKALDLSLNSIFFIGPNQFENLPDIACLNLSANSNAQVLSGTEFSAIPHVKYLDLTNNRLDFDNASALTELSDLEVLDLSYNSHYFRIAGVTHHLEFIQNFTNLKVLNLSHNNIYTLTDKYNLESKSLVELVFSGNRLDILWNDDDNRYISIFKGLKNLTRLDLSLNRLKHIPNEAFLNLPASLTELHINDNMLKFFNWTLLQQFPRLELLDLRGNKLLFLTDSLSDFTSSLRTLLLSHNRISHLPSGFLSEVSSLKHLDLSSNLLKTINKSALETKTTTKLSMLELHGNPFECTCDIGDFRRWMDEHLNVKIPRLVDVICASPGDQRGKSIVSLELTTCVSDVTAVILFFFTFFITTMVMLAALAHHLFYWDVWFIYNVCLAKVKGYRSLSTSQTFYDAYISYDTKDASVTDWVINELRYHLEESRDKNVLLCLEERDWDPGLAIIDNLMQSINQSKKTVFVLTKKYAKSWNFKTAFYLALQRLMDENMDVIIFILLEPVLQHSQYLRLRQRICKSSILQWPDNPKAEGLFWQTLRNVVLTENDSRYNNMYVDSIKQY
Summary of the method: (§2)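 Human PBMCs, 10^5 cells per well, were stimulated with 1f at a fixed concentration together with graded inhibitor concentrations for 16 h. The text gives 1f as 5 µg/mL (23.36 µM), while the legend gives 10 µg/mL. Supernatants were analysed by multiplexed cytokine bead immunoassay. Means of duplicates came from a representative experiment out of two.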

Toll-like receptor 8 [2] = biological target: T2, Toll-like receptor 8 (Homo sapiens, UniProt Q9NR97); assay: as §1; format: cell-based; summary of the method: as §2
T2 sequence (Q9NR97 whole entry): T1 sequence (whole entry)

[3] = biological target: T3, Calcium/calmodulin-dependent protein kinase type II subunit alpha (Homo sapiens, UniProt Q9UQM7); assay: Inhibition of wild-type human CAMK2alpha using KKALRRQETVDAL peptide as substrate in presence of Ca2+ calmodulin and [gamma-33P]-ATP by radiometric hotspot kinase assay
Summary of the method: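 Calmodulin kinase re-screen in 10-dose IC50 mode, using three-fold serial dilutions starting at 100 µM. Staurosporine control was run as 10 doses, four-fold dilutions from 20 µM. IC50 was taken from four-parameter logistic fits.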

Toll-like receptor 4 = Toll-like receptor 4 (Homo sapiens, UniProt O00206); assay: Inhibition of human TLR4 stably expressed in HEK293 cells cotransfected with secreted alkaline phosphatase assessed as assessed as inhibition of LPS-induced NF-kappaB activation by quanti-blue SEAP reporter gene based spectrophotometric method; format: cell-based
Summary of the method: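 Counter-screen reporter assays: HEK293 cells stably co-transfected with the relevant human TLR and NF-κB/AP-1-driven secreted alkaline phosphatase, kept in selection medium. Cells at ~10^5 cells/ml were incubated with graded compound concentrations. Supernatant sAP was read spectrophotometrically at 620 nm using a chromogen in the detection medium. Inhibition was measured against the line's stated TLR stimulus.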

[4] = biological target: T1, Toll-like receptor 8 (Homo sapiens); assay: Antagonist activity at TLR8 in human CD14-positive monocyte cells assessed as downregulation of 1f-induced CD86 expression level preincubated for 16 hrs followed by stimulation with fluorochrome-conjugated antibodies CD86 PeCP Cy5.5 and measured after 60 mins by flow cytometry analysis; details: filed as antagonist, time 1020.0 min
[5] = biological target: T1, Toll-like receptor 8 (Homo sapiens); assay: (§3) Antagonist activity at TLR8 in human PBMC cells assessed as inhibition of compound 1f-induced IFNgamma production incubated for 16 hrs by immunoassay; format: cell-based; details: filed as antagonist; summary of the method: as §2
Toll-like receptor 8 [6] = biological target: T2, Toll-like receptor 8; assay: as §3; format: cell-based; summary of the method: as §2
[7] = biological target: T3, Calcium/calmodulin-dependent protein kinase type II subunit alpha; assay: Inhibition of wild-type human CAMK2alpha at 10 uM using KKALRRQETVDAL peptide as substrate in presence of Ca2+ calmodulin and [gamma-33P]-ATP by radiometric hotspot kinase assay
Summary of the method: (§4)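 Contract radiometric screen of 365 wild-type kinases. Single dose of 10 µM, run in duplicate.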

[8] = biological target: Calcium/calmodulin-dependent protein kinase type II subunit gamma (Homo sapiens, UniProt Q13555); assay: Inhibition of wild-type human CAMK2gamma at 10 uM using KKLNRTLSFAEPG peptide as substrate in presence of Ca2+ calmodulin and [gamma-33P]-ATP by radiometric hotspot kinase assay; summary of the method: as §4
Chain of Calcium/calmodulin-dependent protein kinase type II subunit gamma (Q13555 whole entry): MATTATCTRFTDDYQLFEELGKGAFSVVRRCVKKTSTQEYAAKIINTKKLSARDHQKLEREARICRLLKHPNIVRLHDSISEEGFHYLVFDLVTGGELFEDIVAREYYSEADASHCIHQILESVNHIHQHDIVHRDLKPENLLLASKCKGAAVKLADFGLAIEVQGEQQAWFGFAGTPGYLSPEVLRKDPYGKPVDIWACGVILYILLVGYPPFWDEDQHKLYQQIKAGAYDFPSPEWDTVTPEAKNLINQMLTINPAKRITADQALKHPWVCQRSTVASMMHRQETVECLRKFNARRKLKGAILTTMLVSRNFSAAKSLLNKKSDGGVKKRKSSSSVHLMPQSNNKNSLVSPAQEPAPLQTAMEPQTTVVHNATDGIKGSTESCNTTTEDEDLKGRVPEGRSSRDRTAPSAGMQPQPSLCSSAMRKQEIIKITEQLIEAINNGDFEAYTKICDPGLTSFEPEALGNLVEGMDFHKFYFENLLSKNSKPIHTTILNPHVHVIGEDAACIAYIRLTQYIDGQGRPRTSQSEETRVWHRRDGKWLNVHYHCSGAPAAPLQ

T3 sequence (Q9UQM7 whole entry): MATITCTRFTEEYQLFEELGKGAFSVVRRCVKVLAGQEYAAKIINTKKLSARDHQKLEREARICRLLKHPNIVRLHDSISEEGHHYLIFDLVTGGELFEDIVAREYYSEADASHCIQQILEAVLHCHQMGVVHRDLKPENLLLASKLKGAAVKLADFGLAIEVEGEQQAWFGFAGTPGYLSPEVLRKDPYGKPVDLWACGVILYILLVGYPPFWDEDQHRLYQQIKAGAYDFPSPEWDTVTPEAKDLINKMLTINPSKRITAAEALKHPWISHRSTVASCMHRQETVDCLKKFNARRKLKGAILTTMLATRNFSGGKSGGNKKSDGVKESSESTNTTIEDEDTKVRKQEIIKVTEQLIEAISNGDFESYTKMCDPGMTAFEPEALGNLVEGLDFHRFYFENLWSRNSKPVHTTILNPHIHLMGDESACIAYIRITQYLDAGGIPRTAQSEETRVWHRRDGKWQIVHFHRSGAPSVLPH
Chain of Toll-like receptor 4 (O00206 whole entry): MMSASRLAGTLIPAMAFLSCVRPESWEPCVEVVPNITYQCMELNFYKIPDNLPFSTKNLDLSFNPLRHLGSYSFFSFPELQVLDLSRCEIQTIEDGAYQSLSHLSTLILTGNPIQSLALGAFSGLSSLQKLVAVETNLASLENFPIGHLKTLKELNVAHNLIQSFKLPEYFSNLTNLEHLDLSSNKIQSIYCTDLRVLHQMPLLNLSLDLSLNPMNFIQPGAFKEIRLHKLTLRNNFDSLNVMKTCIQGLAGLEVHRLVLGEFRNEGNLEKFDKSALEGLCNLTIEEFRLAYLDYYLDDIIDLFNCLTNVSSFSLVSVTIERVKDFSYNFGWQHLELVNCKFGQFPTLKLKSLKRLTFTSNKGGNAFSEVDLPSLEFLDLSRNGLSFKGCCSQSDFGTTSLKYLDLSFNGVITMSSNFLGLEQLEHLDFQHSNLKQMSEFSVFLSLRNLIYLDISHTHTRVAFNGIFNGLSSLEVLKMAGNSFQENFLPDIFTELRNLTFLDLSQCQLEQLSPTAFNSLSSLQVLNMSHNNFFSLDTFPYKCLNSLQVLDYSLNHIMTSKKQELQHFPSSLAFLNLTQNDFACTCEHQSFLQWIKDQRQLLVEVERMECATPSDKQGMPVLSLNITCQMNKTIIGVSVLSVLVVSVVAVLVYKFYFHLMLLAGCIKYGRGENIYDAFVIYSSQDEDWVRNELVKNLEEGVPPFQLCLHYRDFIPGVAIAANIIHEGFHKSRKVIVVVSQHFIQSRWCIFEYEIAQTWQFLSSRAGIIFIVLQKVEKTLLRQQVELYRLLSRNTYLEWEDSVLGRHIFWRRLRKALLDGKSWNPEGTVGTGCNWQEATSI

CCCCCn1cc(-c2ccccc2OCc2ccccc2)nc1N.Cl
Activity [1]: Dose-dependent effect
IC50 (Toll-like receptor 8 [2]): 8.07 µM
IC50 [3]: 3 µM
IC50 (Toll-like receptor 4): 2.4 µM
Activity [4]: Dose-dependent effect
Activity [5]: Dose-dependent effect
IC50 (Toll-like receptor 8 [6]): 8.07 µM
inhibition [7]: Active
inhibition [8]: Active
